One test concerns ZR-75-1 cells. The test can be described thus: Growth rate inhibition. The class given is cell-based. Particulars: ZR-75-1, 72-hour treatment.
For test [1], the system named is pPRAS40, pGSK3β, pS6 in T47D cells. Description: Immunoblot of downstream AKT signaling in T47D cells. It is filed as cell-based. To be noted: 24 hours. Background: Immunoblotting shows a protein as a band on a membrane.
Test [2] concerns pPRAS40 in T47D and MDA-MB-468 cells. Description: Time course and washout immunoblots of pPRAS40. It is filed as cell-based. To be noted: for pPRAS40 levels over time: 250 nM, T47D and MDA-MB-468, continuous treatment; for pPRAS40 levels after washout: 12 hours treatment with 250 nM, then washout.
A further test addresses AKT3 (Homo sapiens, UniProt Q9Y243). Description: Z'-LYTE FRET-based kinase inhibition assay, AKT3. It is filed as biochemical.
The test system of test [3] is AKT in T47D and MDA-MB-468 cells. The test can be described thus: Time course and washout immunoblots of AKT levels. It is filed as cell-based.
Test [4] deals with MDA-MB-468 and HCC1937 cells. Description: Growth rate inhibition. It is filed as cell-based. To be noted: MDA-MB-468 and HCC1937, 72-hour treatment.
The next test has as its system MOLT4 cells proteome. Description: TMT quantitative mass spectrometry proteomics in MOLT4 cells. The class given is cell-based, human. To be noted: MOLT4, 250 nM, 4 hours, vs DMSO.
Test [5] has as its target T1, S6K1 (Homo sapiens, UniProt P23443). The test can be described thus: Z'-LYTE kinase assay, S6K1. The class given is biochemical.
In the next test the target is PKG1 (Homo sapiens, UniProt Q13976). The test can be described thus: Z'-LYTE kinase assay, PKG1. The class given is biochemical.
Test [6] addresses T1, S6K1. The test can be described thus: Immunoblot of S6K1 degradation. The class given is cell-based.
A further test deals with RET (V804M) (Homo sapiens, UniProt P07949, V804M). Description: LanthaScreen assay, RET. It is filed as biochemical. A general note: Time-resolved FRET reads energy transfer from a long-lived donor to a nearby acceptor.
The subject of test [7] is Ikaros (IKZF1) and Aiolos (IKZF3). The test can be described thus: Immunoblot of Ikaros and Aiolos degradation. It is filed as cell-based. To be noted: 24 hours of drug treatment. The method, boiled down:
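Cells were seeded at 250,000/mL (T47D at 200,000/mL) in RPMI or DMEM with 10% serum, left overnight, then given test compound. They were lysed 15 min in RIPA (pH 7.5) with 0.1% SDS, phosphatase and protease inhibitors, cleared at 14,000 rpm for 10 min at 4°C, and protein-normalized. Lysates went through SDS-PAGE and nitrocellulose transfer, milk block, primary antibodies at 4°C overnight, and fluorescent secondaries 1 h RT. Imaging was on a LI-COR Odyssey.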

The test system of test [8] is AKT1, AKT2, AKT3 in MDA-MB-468 cells. Description: Immunoblot of AKT isoform degradation in MDA-MB-468 cells. It is filed as cell-based.
In test [9] the test system is AKT isoforms in T47D cells. The test can be described thus: Immunoblot of AKT degradation in T47D cells. The class given is cell-based. To be noted: 24-hour treatment, 250 nM.
For another test, the target named is AKT2 (Homo sapiens, UniProt P31751). The test can be described thus: Z'-LYTE FRET-based kinase inhibition assay, AKT2. The class given is biochemical.
The target of another test is AKT1 (Homo sapiens, UniProt P31749). Description: Z'-LYTE FRET-based kinase inhibition assay, AKT1. The class given is biochemical.
In test [10] the test system is ZR-75-1, T47D, LNCaP, and MCF-7 cells. Description: Growth rate inhibition. The class given is cell-based. Particulars: 72-hour treatment, Figures 3A-D.

These results are taken from publication PMC6980747 (Cell chemical biology, 2019).

T1 sequence (P23443 whole entry): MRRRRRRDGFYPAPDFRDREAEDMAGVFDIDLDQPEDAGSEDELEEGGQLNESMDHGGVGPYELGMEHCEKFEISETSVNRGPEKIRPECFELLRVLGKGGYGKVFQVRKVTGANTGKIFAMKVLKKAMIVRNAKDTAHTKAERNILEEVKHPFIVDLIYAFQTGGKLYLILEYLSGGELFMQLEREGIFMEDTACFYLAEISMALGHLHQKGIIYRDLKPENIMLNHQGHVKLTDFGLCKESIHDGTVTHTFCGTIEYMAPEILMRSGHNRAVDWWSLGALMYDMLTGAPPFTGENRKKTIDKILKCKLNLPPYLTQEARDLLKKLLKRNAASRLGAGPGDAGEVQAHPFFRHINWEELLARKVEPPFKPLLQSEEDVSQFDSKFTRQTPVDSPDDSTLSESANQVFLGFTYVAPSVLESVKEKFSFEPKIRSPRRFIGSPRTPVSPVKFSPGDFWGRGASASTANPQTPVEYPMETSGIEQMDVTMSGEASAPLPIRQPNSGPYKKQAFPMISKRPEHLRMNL
Sequence of AKT3 (Q9Y243 whole entry): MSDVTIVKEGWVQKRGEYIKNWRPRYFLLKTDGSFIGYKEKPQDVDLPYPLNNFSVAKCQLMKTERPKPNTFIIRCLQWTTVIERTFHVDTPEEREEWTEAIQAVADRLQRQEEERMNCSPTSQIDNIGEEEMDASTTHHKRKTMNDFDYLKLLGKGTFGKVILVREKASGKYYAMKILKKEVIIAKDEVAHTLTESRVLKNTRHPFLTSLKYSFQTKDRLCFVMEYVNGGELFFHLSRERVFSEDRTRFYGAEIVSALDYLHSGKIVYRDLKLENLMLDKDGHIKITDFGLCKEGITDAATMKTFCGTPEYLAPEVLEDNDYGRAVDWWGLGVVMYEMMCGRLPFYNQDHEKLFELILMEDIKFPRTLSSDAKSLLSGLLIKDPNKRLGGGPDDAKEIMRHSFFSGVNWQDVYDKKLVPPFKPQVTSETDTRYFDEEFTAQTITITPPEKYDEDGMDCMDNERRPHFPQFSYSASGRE
Sequence of AKT1 (P31749 whole entry): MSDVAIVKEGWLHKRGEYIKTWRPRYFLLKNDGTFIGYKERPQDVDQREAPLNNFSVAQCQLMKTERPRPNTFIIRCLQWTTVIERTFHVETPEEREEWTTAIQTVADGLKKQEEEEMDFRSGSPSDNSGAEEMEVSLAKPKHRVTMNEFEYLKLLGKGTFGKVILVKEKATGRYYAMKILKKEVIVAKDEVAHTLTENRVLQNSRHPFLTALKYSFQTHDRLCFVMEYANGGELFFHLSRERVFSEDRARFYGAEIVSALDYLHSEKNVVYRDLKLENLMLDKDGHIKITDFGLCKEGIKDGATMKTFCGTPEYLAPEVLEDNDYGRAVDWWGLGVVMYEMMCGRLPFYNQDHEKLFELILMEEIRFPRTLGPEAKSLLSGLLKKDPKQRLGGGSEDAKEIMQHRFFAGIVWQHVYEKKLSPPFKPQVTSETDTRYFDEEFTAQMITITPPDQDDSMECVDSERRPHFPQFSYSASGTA
Sequence of AKT2 (P31751 whole entry): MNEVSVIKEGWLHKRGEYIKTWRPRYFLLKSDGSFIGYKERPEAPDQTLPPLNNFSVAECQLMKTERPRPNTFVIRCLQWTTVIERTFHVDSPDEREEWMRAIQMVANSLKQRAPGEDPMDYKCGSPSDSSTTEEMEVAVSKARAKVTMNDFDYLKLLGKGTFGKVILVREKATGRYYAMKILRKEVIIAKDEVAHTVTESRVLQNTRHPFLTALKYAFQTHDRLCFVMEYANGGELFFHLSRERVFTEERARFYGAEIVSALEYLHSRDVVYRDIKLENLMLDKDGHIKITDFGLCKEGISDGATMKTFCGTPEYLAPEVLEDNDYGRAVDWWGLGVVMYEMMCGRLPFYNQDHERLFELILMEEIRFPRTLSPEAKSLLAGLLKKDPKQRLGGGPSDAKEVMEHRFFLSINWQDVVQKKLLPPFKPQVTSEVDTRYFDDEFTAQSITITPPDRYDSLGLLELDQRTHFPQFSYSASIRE
Sequence of RET (V804M) (P07949 29-1114 V804M): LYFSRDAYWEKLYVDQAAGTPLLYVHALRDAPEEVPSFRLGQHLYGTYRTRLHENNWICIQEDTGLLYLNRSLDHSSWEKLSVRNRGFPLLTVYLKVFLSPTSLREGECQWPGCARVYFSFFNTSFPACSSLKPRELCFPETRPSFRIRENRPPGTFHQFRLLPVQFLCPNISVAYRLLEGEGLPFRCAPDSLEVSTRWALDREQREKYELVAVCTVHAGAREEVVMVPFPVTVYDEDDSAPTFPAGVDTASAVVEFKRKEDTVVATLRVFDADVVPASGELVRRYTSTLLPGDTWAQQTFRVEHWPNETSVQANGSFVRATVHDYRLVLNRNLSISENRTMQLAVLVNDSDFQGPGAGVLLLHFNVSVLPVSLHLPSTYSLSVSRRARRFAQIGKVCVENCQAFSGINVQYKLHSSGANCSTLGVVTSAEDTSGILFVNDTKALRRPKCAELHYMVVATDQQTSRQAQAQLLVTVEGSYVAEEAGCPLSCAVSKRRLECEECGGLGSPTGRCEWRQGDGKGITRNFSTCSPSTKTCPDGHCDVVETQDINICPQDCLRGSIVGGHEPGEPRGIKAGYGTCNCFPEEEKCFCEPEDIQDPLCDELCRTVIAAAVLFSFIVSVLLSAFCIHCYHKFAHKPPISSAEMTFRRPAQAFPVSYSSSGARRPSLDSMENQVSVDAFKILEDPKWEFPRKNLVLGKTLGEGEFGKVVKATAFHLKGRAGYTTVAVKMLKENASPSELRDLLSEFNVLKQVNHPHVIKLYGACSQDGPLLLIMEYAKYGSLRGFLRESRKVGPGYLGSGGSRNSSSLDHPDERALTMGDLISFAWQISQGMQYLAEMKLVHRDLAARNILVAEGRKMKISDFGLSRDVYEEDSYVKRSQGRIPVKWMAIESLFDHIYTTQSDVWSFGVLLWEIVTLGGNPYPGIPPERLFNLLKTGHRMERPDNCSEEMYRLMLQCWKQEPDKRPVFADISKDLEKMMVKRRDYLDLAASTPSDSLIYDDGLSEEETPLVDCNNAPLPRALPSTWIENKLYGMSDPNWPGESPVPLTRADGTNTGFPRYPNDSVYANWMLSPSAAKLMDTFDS
Sequence of PKG1 (Q13976 whole entry): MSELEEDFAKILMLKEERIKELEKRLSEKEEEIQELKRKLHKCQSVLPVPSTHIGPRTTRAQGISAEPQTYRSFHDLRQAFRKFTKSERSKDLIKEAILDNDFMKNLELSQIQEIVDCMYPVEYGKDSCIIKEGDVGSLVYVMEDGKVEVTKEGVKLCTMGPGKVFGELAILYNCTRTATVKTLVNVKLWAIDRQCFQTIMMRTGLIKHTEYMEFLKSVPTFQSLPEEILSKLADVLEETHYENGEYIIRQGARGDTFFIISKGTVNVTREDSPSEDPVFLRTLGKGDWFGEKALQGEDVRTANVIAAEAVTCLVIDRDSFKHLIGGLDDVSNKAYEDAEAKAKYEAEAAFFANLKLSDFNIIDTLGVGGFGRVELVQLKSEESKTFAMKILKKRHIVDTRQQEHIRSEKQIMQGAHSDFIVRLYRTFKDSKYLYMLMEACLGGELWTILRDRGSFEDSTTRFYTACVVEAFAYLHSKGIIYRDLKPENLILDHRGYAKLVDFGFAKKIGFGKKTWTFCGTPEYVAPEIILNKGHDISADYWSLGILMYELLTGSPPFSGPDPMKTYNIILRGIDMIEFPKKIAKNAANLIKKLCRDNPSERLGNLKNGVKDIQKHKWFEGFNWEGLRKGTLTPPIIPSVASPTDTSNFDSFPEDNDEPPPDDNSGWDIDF

With `CC(C)NC[C@@H](C(=O)N1CCN(c2ncnc3c2[C@H](C)C[C@H]3O)CC1)c1ccc(Cl)cc1` [GDC-0068, ipatasertib, reference compound], the GR50 with ZR-75-1 cells was 229 nM. The “dose required to observe comparable effects on pPRAS40, pGSK3β, and pS6” value in test [1] (comparable to 250 nM INY-03-041) is recorded as “up to 1 μM”. Also, in [2], the “pPRAS40 levels over time” value is reported as “less pronounced inhibition of pPRAS40” and the “pPRAS40 levels after washout” value is “rebound of pPRAS40”.
What is called IC50 is the midpoint of a concentration-inhibition curve. Lower therefore signals greater potency in that assay. For the compound `C[C@@H]1C[C@@H](O)c2ncnc(N3CCN(C(=O)[C@H](CNCCCCCCCCCCc4cccc5c4CN(C4CCC(=O)NC4=O)C5=O)c4ccc(Cl)cc4)CC3)c21` (stereo partly drawn) [INY-03-041, 3-(4-(10-(((S)-2-(4-chlorophenyl)-3-(4-((5R,7R)-7-hydroxy-5-methyl-6,7-dihydro-5H-cyclopenta[d]pyrimidin-4-yl)piperazin-1-yl)-3-oxopropyl)amino)decyl)-1-oxoisoindolin-2-yl)piperidine-2,6-dione], the IC50 against AKT3 is 3.5 nM; against S6K1 [5], 37.3 nM; on PKG1 it was 33.2 nM; against RET (V804M), more than 10000 nM; on AKT2, 6.8 nM; on AKT1, 2 nM. In addition, in [3] (250 nM, T47D and MDA-MB-468), the “duration of sustained destabilization of all three AKT isoforms” value is “at least 96 hours”. Besides, the “AKT levels after compound washout” value in [3] (12 hours treatment with 250 nM, then washout) is on record as “no detectable rebound of AKT levels for up to 96 hours”. Also, the “GR50 comparison” value in test [4] is “no apparent differences in GR50 values between INY-03-041 and INY-03-112”. In addition, the “S6K1 and PKG1 abundance (proteomics)” value in the test with MOLT4 cells proteome is on record as “no downregulation of either kinases was observed”. The “change in protein abundance (proteomics)” value with MOLT4 cells proteome is given as “significant downregulation of all three AKT isoforms, as well as RNF166”. The compound also had a GR50 in the test with ZR-75-1 cells of 16 nM. Also, in the test on ZR-75-1 cells, the “fold increased potency compared to GDC-0068 (GR50)” value stood at 14 fold. In test [1], the “concentration that significantly reduced pPRAS40, pGSK3β, and pS6 levels” value turned out to be 250 nM. The “S6K1 degradation (immunoblot)” value on S6K1 [6] is recorded as “did not induce S6K1 degradation”. For the same compound, the “IKZF1 and IKZF3 degradation (immunoblot)” value in test [7] is “weak IKZF1 and IKZF3 degradation”. Also, the “concentration at which IKZF1 and IKZF3 degradation was seen” value in test [7] is recorded as not below 500 nM. For the same compound, the “time to partial degradation of all AKT isoforms” value in test [8] (MDA-MB-468, 250 nM) was not above 4 h. Besides, the “concentration at which diminished AKT degradation (hook effect) was observed” value in test [8] (MDA-MB-468, 12-hour treatment) was not below 500 nM. The “AKT isoform levels after treatment” value in test [9] is recorded as “no detectable levels of all three AKT isoforms”. For the same compound, the “pPRAS40 levels over time” value in test [2] is on record as “significantly reduced for up to 96 hours”. Moreover, in test [2], the “pPRAS40 levels after washout” value is “potently suppressed levels of pPRAS40 for up to 96 hours after washout”.
On to `Nc1cccc2c1CN(C1CCC(=O)NC1=O)C2=O` (centres unmarked) [lenalidomide], for which the “anti-proliferative effects” value in test [10] is recorded as “did not have strong anti-proliferative effects”.
`C[C@@H]1C[C@@H](O)c2ncnc(N3CCN(C(=O)[C@H](CNCCCCCCCCCCc4cccc5c4CN(C4CCC(=O)N(C)C4=O)C5=O)c4ccc(Cl)cc4)CC3)c21` (stereo partly drawn) [INY-03-112, 3-(4-(10-(((S)-2-(4-chlorophenyl)-3-(4-((5R,7R)-7-hydroxy-5-methyl-6,7-dihydro-5H-cyclopenta[d]pyrimidin-4-yl)piperazin-1-yl)-3-oxopropyl)amino)decyl)-1-oxoisoindolin-2-yl)-1-methylpiperidine-2,6-dione]: the GR50 in the test on ZR-75-1 cells was 413 nM. Further, in test [8] (MDA-MB-468, immunoblot), the “AKT isoform degradation” value is given as “did not induce potent degradation of any AKT isoform”.
